In the library only some 1.7% were active in any assay of this set; here they are far more common.
C-LANA FP – KSHV C-LANA DNA binding inhibition; MBP-C-LANA/FAM-LBS DNA binding, fluorescence polarization; inhibition, % at 9 µM; 340,000 tested, 0.078% active;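 active = highest replicate inhibition at or above 60% at 9 µM, even if other replicates fall short; inactive = all replicates below 60% inhibition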;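 also: 0% = neutral control wells and 100% = 4 µM acridine orange control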
A3G deaminase – blocks human APOBEC3G single-stranded DNA deamination; Q9HC16; recombinant A3G, ssDNA deamination FAM/TAMRA fluorescence; inhibition, % at 20 µM; 330,000 tested, 0.28% active;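 active = inhibition of at least 40% at 20 µM, with no more than 30% in the related APOBEC3A deaminase screen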;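 also: plate controls were DMSO wells with A3G for no effect and wells lacking A3G enzyme for full effect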
APOBEC3A inh – human APOBEC3A DNA deaminase inhibition | P31941 | recombinant A3A, FAM/TAMRA ssDNA deamination fluorescence | inhibition, % at 20 µM | 330,000 tested, 0.41% active | AID 493011;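 active = at least 40% inhibition at 20 µM here, with at most 30% in a related deaminase screen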;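 also: plate controls were A3A with DMSO for no effect and wells lacking A3A enzyme for full effect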
CAL PDZ FP-1 – blocks peptide binding to human CAL PDZ domain; Q9HD26; purified CAL PDZ, TMR-peptide fluorescence polarization, 1 h; inhibition, % at 20 µM; 330,000 tested, 0.02% active;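 active = highest replicate inhibition of at least 40%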;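 also: plate controls were DMSO neutral control wells for no effect and unlabeled competitor peptide control wells for full effect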
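material = purified tagged CAL PDZ domain construct (CerCALP) | compound dosing = 20 µM, one dose | times = 1 h at RT | measured by = fluorescence polarization from S- and P-plane intensities, G-factor corrected | read-out = inhibition from polarization loss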
CAL PDZ FP-2 – CAL PDZ (human) peptide binding inhibition; inhibition, % at 24.9 µM; AID 602252; 300,000 tested, 0.92% active; Q9HD26; purified CAL PDZ, TMR-peptide fluorescence polarization, 1 h;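 active = mean inhibition of at least 30% with at least half of replicates also reaching 30%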;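 also: 0% = DMSO neutral control and 100% = excess unlabeled competitor peptide PRC23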
Keap1 Nrf2 FP – inhibitors of human Keap1-Nrf2 protein-protein interaction | Q14145 | Keap1 Kelch-Nrf2 peptide fluorescence polarization, 1536-well | inhibition, % at 9.4 µM | 340,000 tested, 0.15% active | AID 504523; in the data active = inhibition above about 12%;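 also: human Keap1 Kelch domain with fluorescein labeled Nrf2 9mer peptide probe; 0% = neutral control wells and 100% = peptide positive control; higher means more block of Keap1 binding to Nrf2 peptide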
Target sequence (Q14145 whole entry, looked up, the tested form may be a part): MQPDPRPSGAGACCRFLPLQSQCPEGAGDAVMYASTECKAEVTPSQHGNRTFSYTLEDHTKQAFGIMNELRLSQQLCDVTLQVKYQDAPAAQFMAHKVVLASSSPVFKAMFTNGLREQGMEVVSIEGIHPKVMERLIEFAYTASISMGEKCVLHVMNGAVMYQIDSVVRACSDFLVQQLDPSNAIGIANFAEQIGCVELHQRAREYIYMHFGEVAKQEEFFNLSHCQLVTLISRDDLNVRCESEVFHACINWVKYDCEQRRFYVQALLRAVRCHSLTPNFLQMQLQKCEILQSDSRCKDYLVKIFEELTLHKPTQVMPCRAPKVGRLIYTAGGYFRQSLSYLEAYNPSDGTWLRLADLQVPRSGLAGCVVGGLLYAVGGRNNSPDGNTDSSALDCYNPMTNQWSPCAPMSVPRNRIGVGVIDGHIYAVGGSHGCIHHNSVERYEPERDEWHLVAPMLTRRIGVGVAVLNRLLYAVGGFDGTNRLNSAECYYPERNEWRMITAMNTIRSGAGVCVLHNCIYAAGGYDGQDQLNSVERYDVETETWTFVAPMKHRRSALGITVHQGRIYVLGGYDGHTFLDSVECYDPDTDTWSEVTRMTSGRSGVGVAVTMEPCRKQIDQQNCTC
A3A conf – confirmation of human APOBEC3A DNA deaminase inhibitors; shares compounds with APOBEC3A inh; recombinant A3A, ssDNA deaminase UDG fluorescence assay; inhibition, % at 20 µM; 1,400 tested, 63% active; AID 493151;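 active = inhibition reaching a set limit, 80% of the first screen's cutoff, at 20 µM in any replicate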;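 also: plate controls were DMSO wells with A3A for no effect and wells lacking A3A enzyme for full effect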
UDG A3A counter – counter-screen for APOBEC3A inhibitors: UDG; shares compounds with APOBEC3A inh; UDG counterscreen, FAM/TAMRA uracil oligo fluorescence; inhibition, % at 20 µM; 1,000 tested, under 10 active; AID 504714; call rule not given here
The depositor's hits bear a star; nt = no result given.

SMILES	C-LANA FP	A3G deaminase	APOBEC3A inh	CAL PDZ FP-1	CAL PDZ FP-2	Keap1 Nrf2 FP	A3A conf	UDG A3A counter
C[n+]1cnc(-c2ccccc2)cc1-c1ccccc1	-1.4	28.7	45.0*	0.1	0.2	0.6	62.3*	-0.4
CC(=O)NC(CC(=O)NC1CCCCCC1)c1ccccc1 (centres undefined)	0.9	-4.1	45.5*	1.4	2.4	4.5	32.3*	-1.6
CC[n+]1ccc(/C=C2\Sc3ccccc3N2CCCS(=O)(=O)[O-])c2ccccc21	-0.6	23.6	82.8*	-1.3	1.4	-7.2	92.4*	3.7
Cc1ccc(N=Nc2[nH]c3ccccc3c2O)cc1	2.1	22.0	62.6*	0.7	nt	-5.1	58.7*	-1.2
C#Cc1ccc([C@@H]2C=C(C(=O)O)O[C@H](OCc3ccc(CO)cc3)C2)cc1	5.5	-5.1	6.1	0.1	1.0	-4.6	nt	nt
O=C(Nc1ccccc1Oc1ccccc1)c1cc([N+](=O)[O-])ccc1Cl	-0.3	0.2	1.7	-2.5	-1.4	-3.4	nt	nt
CC(=O)Nc1nc(-c2cccc3ccccc23)cs1	-1.8	-5.7	-8.1	-1.8	nt	0.4	nt	nt
CCc1noc(C)c1C(=O)NNC(=O)c1cc(OC)c(OC)c(OC)c1	-0.1	8.9	62.1*	-2.2	-5.7	-6.0	53.5*	-1.3
OCCNC1=NCCN1	0.2	17.9	56.0*	-0.4	-5.9	-1.3	76.4*	1.4
Cc1cc(C#N)c2ccccc2n1	2.8	-5.7	-17.0	0.1	-0.7	1.2	nt	nt
CCC(=O)Oc1ccc(C(=O)Nc2cccc(C(=O)c3ccccc3)c2)cc1	-1.0	-2.9	44.6*	nt	0.0	-1.6	-6.0	0.9
Cc1ccc2nc(C)cc(C(=O)Nc3nccs3)c2c1	0.3	-6.4	5.3	-2.6	nt	-2.1	nt	nt
O=C(N/N=C/c1cccc([N+](=O)[O-])c1)C(=O)N1CCCCCC1	0.9	0.5	-1.0	-2.2	4.5	2.4	nt	nt
Cc1n(-c2ccccc2)c2ccc(Cl)cc2[n+]1CCO	1.2	15.8	49.7*	0.1	2.8	0.6	75.4*	-2.2
Cc1c(NC(=O)c2ncn[nH]2)cccc1-c1nc2ccccc2s1	-1.2	25.4	75.1*	-0.1	-2.3	-0.7	71.5*	3.0
CCn1c(-c2cc(Cl)ccc2OC)n[nH]c1=S	-0.2	36.9	-4.0	-1.9	nt	-0.9	nt	nt
Cc1ccc(OCc2occc2C(=O)O)cc1	-0.4	nt	nt	0.1	-3.1	-1.5	nt	nt
Cc1[nH]c2ccccc2c1N=Nc1ccc(F)cc1	-0.4	-8.0	-0.3	-2.2	-5.4	-0.9	nt	nt
CCOC(=O)C(Cc1ccc(O)cc1)NC(=O)CNC(=O)C1CCCN1C(=O)OC(C)(C)C (centres undefined)	-1.7	-5.6	-3.9	-0.3	1.3	-2.9	nt	nt
Cc1nc2nc[nH]c2cc1Br	0.4	-5.7	-3.5	-1.2	-6.4	-3.2	nt	nt
C[n+]1ccc(C(=O)Nc2ccccc2Cl)cc1	1.9	14.5	73.0*	22.8	1.3	0.1	68.8*	-2.1
O=C(N1CCN(Cc2ccc3c(c2)OCO3)CC1)C(Cl)(Cl)Cl	0.2	-6.4	1.7	1.3	-3.0	0.0	nt	nt
CN(C(=O)COC(=O)CSc1cc(Cl)ccc1Cl)c1c(N)n(Cc2ccccc2)c(=O)[nH]c1=O	0.1	8.1	40.8*	-3.6	-2.3	0.7	-0.8	nt
COc1ccc(C(=O)N[C@H](C(=O)NCc2cccs2)C(C)C)cc1	0.6	-3.9	40.2*	-2.2	-1.1	3.0	12.0	-0.8
O=C(CSc1ncnc2nc[nH]c12)Nc1ccccc1C(F)(F)F	0.8	25.1	56.7*	-3.1	-4.7	-4.0	38.9*	-4.4
SMILES	C-LANA FP	A3G deaminase	APOBEC3A inh	CAL PDZ FP-1	CAL PDZ FP-2	Keap1 Nrf2 FP	A3A conf	UDG A3A counter
CCOc1cc(N2CCOCC2)c(OCC)cc1NC(=O)c1c(C)noc1C	nt	5.6	43.2*	-0.3	-2.7	nt	7.8	nt
Cc1cccc(C)c1OCC(=O)NCc1nnc(SCC(=O)NC2CCCCC2C)n1C (centres undefined)	-2.6	10.2	52.7*	nt	-1.0	2.9	59.9*	2.7
CCOc1ccc(N(CC(=O)N/N=C/c2ccc(OC(C)C)cc2)S(C)(=O)=O)cc1	44.2	8.5	51.7*	-1.1	-7.5	2.7	26.3	nt
CC(=O)Nc1nnc(SCC(=O)NCC2CCCO2)s1 (centres undefined)	0.2	10.1	40.8*	-0.6	-3.8	-1.5	39.7*	4.6
COc1ccc(OC)c2sc(N3CCCCC3)nc12	-1.1	-3.9	26.3	-0.7	-5.6	-0.7	nt	nt
Cc1sc(N/N=C/c2cccs2)nc1-c1ccccc1	-0.2	-6.2	-4.4	-2.0	-2.0	-5.7	nt	nt
CN(CCC#N)C(=O)COC(=O)C1c2ccccc2Oc2ccccc21	-0.4	-9.3	-4.1	-2.4	-4.8	-4.5	nt	nt
Cc1ccc(-c2nc(=S)c3c(n2Cc2cccnc2)CC(C)(C)OC3)cc1	0.5	-9.3	-5.7	-0.6	nt	-5.8	nt	nt
CC(C)NC(=S)NNc1nc2ccccc2s1	-0.4	38.4	2.3	-0.3	0.9	3.7	nt	nt
C/C(=N\Nc1ccc(C)c(Cl)c1)c1cccnc1	0.8	0.7	-0.3	0.0	-0.7	-0.3	nt	nt
CC1(OC(=O)C2CCCC2)C(=O)C=C2C=C3CCCCN3C=C2C1=O (centres undefined)	6.8	19.5	43.9*	0.2	-6.8	-5.7	22.8*	2.1
Cc1ccc(S(=O)(=O)N2CCOCC2)cc1NC(=O)COC(=O)C1(C)CC1(Cl)Cl (centres undefined)	-0.6	-7.1	-3.6	0.4	-1.0	2.2	nt	nt
CN(C(=O)/C=C/c1ccco1)c1ccccc1C(=O)O	1.6	10.2	44.2*	-1.5	-2.1	-2.0	22.3*	-2.1
COc1ccc(/C=N/OC(=O)Nc2ccccc2OC)cc1	-0.3	-3.0	97.2*	-2.3	-1.1	-0.7	-63.6	5.8
CCn1c(C)[n+](CCOC(C)=O)c2cc(Cl)c(Cl)cc21	-0.2	21.9	63.0*	0.8	13.7	-2.0	78.2*	-3.7
C=CCn1cnnc1SCC(=O)Nc1cccnc1Cl	nt	-3.4	-2.8	nt	nt	nt	nt	nt
